Shown are actives, neighbours in structure and some others; about 4.8% of the full set was active somewhere.
WT yeast gro inh: growth inhibition of WT yeast, mitochondrial fusion screen | mitochondrial fusion phenotypic screen, WT strain | AID 1362 | hit rate 2.1% among 190,000 | inhibition, % at 10 µM; in the data active = inhibition above about 58%; tested in S. cerevisiae
T cruzi inh: T. cruzi replication inhibition; T. cruzi beta-gal in NIH3T3, luminescence, 90 h; inhibition, % (concentration not given with the values); hit rate 1.4% among 300,000;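 active = mean inhibition across valid replicates above about 55%, limit read from the data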;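 note: signal also drops with host cell toxicity which is not excluded here; 0% = plate median of DMSO wells and 100% = zero luminescence signal; higher percent means less beta-gal luminescence so fewer parasites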
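System: mouse NIH/3T3 fibroblasts infected with β-gal-expressing T. cruzi Tulahuen C4 / Input: NIH/3T3 cells, 5,000 per well / Buffer or medium: Low-serum DMEM with 2% FBS / Probe or stimulus: 5000 reporter trypomastigotes per well / Schedule: ≥90 h infection period, 3 h prior cell attachment / Measured by: GalScreen luminescence, 60 min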
SUMO Mot1 rescue: blocks SUMOylation pathway, rescuing yeast Mot1-301 growth; S. cerevisiae Mot1-301 growth rescue, ATP luminescence, 38.5C; percent above DMSO median, 100 means doubled; growth rescue, % at 18.8 µM; hit rate 1% among 320,000;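 active = every valid replicate shows activation above 250% relative to neutral control wells; inactive = the rest, any valid replicate at or below 250%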;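 note: OY570 slx delta 5 strain wells were the positive control but not used for scaling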
Beta cell apopt: blocks beta cell apoptosis; INS-1E cytokine-induced death, ATP luminescence, 48 h; percent of positive-control rescue, neutral wells zero; protection from apoptosis, % (no concentration beside the values); hit rate 0.8% among 300,000;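 active = Every replicate reaches about 75%, or at least half do and their mean reaches it too, limit read from the data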;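 note: 0% = cytokine-treated negative control wells and 100% = positive control rescue; higher means more ATP so stronger rescue from cytokine killing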
Efflux pump mplx: blocks antifungal efflux pumps in multiplex yeast assay; S. cerevisiae Candida pump triplex, Nile Red efflux; inhibition, % at 10 µM; hit rate 0.44% among 330,000; AID 485275;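 active = plate passing quality check with inhibition over a set limit, or well fluorescence over plate mean plus 4 SD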;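 note: Nile Red retained in pooled yeast measured as flow cytometry median fluorescence; 0% = buffer negative control and 100% = Enniatin B positive control; higher means more Nile Red kept so more efflux inhibition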
CSC inhib: cancer stem cell inhibition; cancer stem cell-like cells viability, luminescence; hit rate 1.1% among 300,000; inhibition, % at 7.5 µM; in the data active = inhibition above about 75%; tested in HMLE shEcad cells
Numbers without * were called inactive; ? = inconclusive; · = not tested or not shown.

SMILES | WT yeast gro inh | T cruzi inh | SUMO Mot1 rescue | Beta cell apopt | Efflux pump mplx | CSC inhib
CCn1c(=N)n(CC(=O)c2cccc([N+](=O)[O-])c2)c2ccccc21 | -6 | 1 | -11 | 0 | 0 | -7
COc1c(Cl)cc(Cl)cc1CNc1ccc(S(N)(=O)=O)cc1 | 12 | 16 | 327* | · | 0 | -11
COc1cc(OC)cc(C(=O)Nc2cccc(N3CCCC3)c2)c1 | 4 | 68* | 11 | 0 | 0 | -13
Cc1ccc(C)c(N2CCN(C(=O)c3ccc(CS(=O)Cc4cccc(Cl)c4)o3)CC2)c1 (configuration not stated) | · | -2 | 144 | -1 | 0 | -27
COc1ccc(/C(O)=C2/C(=O)C(=O)N(CCN(C)C)C2c2ccccc2)cc1Cl (configuration not stated) | 3 | 2 | · | -1 | 0 | -1
CCOC(=O)C1=C(Nc2ccc(C)cc2)CC(C)(O)C(C(=O)OCC)C1c1ccccc1 (configuration not stated) | 52 | 25 | 0 | 11 | 0 | 38
CCCc1ccc(C2C3=C(CC(C)(C)CC3=O)NC3=C2C(=O)c2ccccc23)cc1 (configuration not stated) | 13 | 45 | -3 | 35 | 0 | 89*
Cc1ccccc1N1CCN(Cc2c[nH]c3ccccc23)CC1 | 9 | 60* | 5 | 111* | 0 | 30
OC[C@@H]1[C@@H](c2ccc(Cl)cc2)C(c2ccc(F)cc2)=NN1c1ccccc1 | · | · | · | · | 0 | ·
COc1ccc(/C=C/C(=O)c2ccncc2)c2ccccc12 | 11 | -27 | -36 | 100* | -1 | 176*
CCOC(=O)c1c(CSc2ccc(CC)cc2)oc2ccc(O)c(CN(C)C)c12 | · | 63* | -20 | 4 | 0 | 81*
CC(=O)c1ccc(S(=O)(=O)NCCC(=O)NC2CCN(Cc3ccccc3)CC2)cc1 | · | · | 6 | -1 | 0 | -19
CCNS(=O)(=O)c1ccc(NC(=O)c2ccc(Cn3cc(Br)cn3)o2)cc1 | -10 | -1 | 229 | -3 | 0 | -8
Clc1cccc(-c2cc3nc4c(c(N5CCOCC5)n3n2)CCCC4)c1 | 85* | ? | -28 | 2 | 1 | 24
CCn1nc(C)cc1C(=O)N1CCc2c([nH]c3ccccc23)C1c1cc(F)ccc1F (configuration not stated) | 47 | 16 | 479* | · | 0 | -5
COc1ccccc1-c1c(C)nn2c(N3CCN(Cc4ccccc4)CC3)cc(C)nc12 | 85* | 42 | 11 | 6 | 0 | 22
CCN(CC(=O)Nc1c(F)cccc1F)C(=O)c1cc(-c2cccs2)nn1-c1ccccc1 | · | 11 | -11 | -2 | 0 | ·
Cc1nn(CC(=O)N2CCCC2)c(=O)c2cc3cc(F)ccc3n12 | · | -26 | 5 | -4 | 0 | -31
CSc1nc2sc3c(c2c(=O)n1C1CCCCC1)CCN(C)C3 | -17 | 41 | -4 | 1 | 0 | 12
CCC(C)c1ccccc1NC(=O)COC(=O)C1=NN(c2ccccc2)C(=O)CC1 (configuration not stated) | · | · | 15 | -8 | 0 | 2
O=c1c2ccccc2nc2n1CCc1c-2[nH]c2ccccc12 | · | · | 92 | 1 | 0 | 78*
CC(C)(C)CN1CCC(Oc2cccc(C(=O)NCCCOc3cccnc3)c2)CC1 | · | -18 | -2 | 105* | 0 | -1
Cc1cccc(/C=C/C(=O)c2ccc(NC3=NCCCS3)cc2)c1 | 58 | 55* | 86 | 9 | 0 | 43
CC(=O)N1c2ccc(S(=O)(=O)N3CCC(C(=O)N4CCN(c5cccc(C(F)(F)F)c5)CC4)CC3)cc2CC1C (configuration not stated) | · | 31 | -5 | 92* | 0 | 8
COc1ccc(Nc2nc(-c3ccc(OC)cc3)cs2)cc1 | -3 | 15 | 9 | · | 0 | -1
CCOC(=O)C1(Cc2ccccc2)CCN(Cc2cnc(N3CCOCC3)s2)CC1 | 7 | 59* | -8 | -5 | 0 | -18
COc1cccc(/C=N/n2c(C)nc3ccccc32)c1OC | 62* | -1 | 106 | -4 | 0 | 8
O=C(NC1CCCC1)C1CC(O)CN1C(=O)Nc1ccccc1 (configuration not stated) | · | -3 | -11 | 4 | 0 | -14
O=C1C(Cl)=C(NC2CCCCC2)C(=O)N1Cc1ccccc1 | 70* | 21 | 6 | · | 0 | -25

High-throughput results (PubChem BioAssay)
